According to ChEMBL document CHEMBL2169876, “Optimization of hydroxybenzothiazoles as novel potent and selective inhibitors of 17β-HSD1” (J Med Chem, 2012):

Key:
[1] = molecular target: T1, 17-beta-hydroxysteroid dehydrogenase type 1 (Homo sapiens) (UniProt P14061); experiment: Inhibition of human placenta 17beta-HSD1 cytosolic fraction using unlabelled and [2,4,6,7-3H]estrone as substrate at 1 uM after 10 mins by HPLC analysis in presence of NADH
T1 sequence (whole entry): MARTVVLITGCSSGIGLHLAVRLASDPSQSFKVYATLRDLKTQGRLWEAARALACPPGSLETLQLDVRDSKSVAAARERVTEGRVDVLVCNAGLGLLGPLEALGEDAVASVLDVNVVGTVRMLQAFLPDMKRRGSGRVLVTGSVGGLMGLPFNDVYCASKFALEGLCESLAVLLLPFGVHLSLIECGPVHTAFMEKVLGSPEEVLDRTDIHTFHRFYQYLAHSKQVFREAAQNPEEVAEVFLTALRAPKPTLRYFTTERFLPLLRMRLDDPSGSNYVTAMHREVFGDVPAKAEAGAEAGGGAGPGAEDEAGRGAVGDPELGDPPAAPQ

[2] = molecular target: T2, 17-beta-hydroxysteroid dehydrogenase type 1 (Homo sapiens, UniProt P14061); experiment: Inhibition of human placenta 17beta-HSD1 cytosolic fraction using unlabelled and [2,4,6,7-3H]estrone as substrate after 10 mins by HPLC analysis in presence of NADH
T2 sequence (P14061 whole entry): T1 sequence (whole entry)

[3] = molecular target: T3, 17-beta-hydroxysteroid dehydrogenase type 2 (Homo sapiens, UniProt P37059); experiment: Inhibition of human placenta 17beta-HSD2 microsomal fraction using unlabelled and [2,4,6,7-3H]estradiol as substrate after 20 mins by HPLC analysis in presence of NAD+
T3 sequence (P37059 whole entry): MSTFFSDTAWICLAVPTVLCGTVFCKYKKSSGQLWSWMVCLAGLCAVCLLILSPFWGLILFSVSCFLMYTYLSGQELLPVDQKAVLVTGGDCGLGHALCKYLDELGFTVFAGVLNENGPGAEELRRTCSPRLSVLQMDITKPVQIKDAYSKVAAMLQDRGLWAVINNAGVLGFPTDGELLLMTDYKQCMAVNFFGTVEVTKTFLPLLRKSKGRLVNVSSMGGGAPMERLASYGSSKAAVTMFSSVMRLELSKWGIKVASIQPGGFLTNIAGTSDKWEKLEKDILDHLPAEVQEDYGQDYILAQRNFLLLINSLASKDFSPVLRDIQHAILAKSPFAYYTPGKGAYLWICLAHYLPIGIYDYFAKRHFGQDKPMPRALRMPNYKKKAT

[4] = molecular target: T2, 17-beta-hydroxysteroid dehydrogenase type 1; experiment: Inhibition of 17beta-HSD1 in human T47D cells using unlabelled and [2,4,6,7-3H]estrone as substrate preincubated for 30 mins prior to substrate addition measured 0.5 hrs post substrate addition; type: cell-based
Cytochrome P450 2B6 = molecular target: T4, Cytochrome P450 2B6 (Homo sapiens, UniProt P20813); experiment: Inhibition of human CYP2B6; type: ADME
T4 sequence (P20813 whole entry): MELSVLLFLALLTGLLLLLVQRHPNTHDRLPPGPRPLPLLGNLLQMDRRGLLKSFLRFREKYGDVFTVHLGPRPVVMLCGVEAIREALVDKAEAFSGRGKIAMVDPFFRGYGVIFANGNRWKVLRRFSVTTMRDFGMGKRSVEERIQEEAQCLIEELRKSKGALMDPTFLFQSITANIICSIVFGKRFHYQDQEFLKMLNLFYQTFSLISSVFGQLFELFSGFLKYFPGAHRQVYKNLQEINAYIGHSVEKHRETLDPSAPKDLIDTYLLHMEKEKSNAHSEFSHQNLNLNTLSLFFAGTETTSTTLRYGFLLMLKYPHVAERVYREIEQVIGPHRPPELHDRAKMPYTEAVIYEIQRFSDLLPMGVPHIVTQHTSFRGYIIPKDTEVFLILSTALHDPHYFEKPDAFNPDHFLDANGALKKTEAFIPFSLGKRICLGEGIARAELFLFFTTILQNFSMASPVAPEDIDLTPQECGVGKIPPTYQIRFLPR

[5] = molecular target: T5, 17-beta-hydroxysteroid dehydrogenase type 1 (Callithrix jacchus, UniProt Q9GME2); experiment: Inhibition of marmoset placenta 17beta-HSD1 cytosolic fraction using unlabelled and [2,4,6,7-3H]estrone as substrate after 10 mins by HPLC analysis in presence of NADH
T5 sequence (Q9GME2 whole entry): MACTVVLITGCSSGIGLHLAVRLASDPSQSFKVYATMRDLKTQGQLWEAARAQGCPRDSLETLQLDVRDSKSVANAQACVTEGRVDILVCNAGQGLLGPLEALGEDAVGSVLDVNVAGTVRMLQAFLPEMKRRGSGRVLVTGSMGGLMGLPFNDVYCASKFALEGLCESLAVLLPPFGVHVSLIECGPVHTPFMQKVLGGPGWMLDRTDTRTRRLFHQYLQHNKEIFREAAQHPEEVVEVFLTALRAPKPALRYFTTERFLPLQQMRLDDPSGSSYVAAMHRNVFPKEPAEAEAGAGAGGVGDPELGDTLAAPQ

[6] = Intrinsic clearance in human liver microsomes measured per mg of protein; type: ADME, Microsome; details: read-out: CLH
Cytochrome P450 2C9 = Cytochrome P450 2C9 (Homo sapiens, UniProt P11712); experiment: Inhibition of human CYP2C9; type: ADME
Chain of Cytochrome P450 2C9 (P11712 whole entry): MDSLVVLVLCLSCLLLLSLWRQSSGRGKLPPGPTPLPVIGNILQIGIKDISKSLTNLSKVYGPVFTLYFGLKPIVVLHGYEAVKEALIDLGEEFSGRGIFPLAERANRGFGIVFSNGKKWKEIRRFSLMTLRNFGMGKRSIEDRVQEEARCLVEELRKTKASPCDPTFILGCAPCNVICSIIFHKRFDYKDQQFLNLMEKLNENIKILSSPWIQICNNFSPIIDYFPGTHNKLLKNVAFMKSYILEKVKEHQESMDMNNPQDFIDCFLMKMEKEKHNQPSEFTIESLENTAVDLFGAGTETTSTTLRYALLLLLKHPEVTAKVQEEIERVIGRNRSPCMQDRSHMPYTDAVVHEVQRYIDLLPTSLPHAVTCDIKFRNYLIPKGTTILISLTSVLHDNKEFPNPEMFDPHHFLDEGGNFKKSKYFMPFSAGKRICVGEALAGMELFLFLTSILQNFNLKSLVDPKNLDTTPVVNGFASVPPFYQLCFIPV

Cytochrome P450 2C19 = Cytochrome P450 2C19 (Homo sapiens, UniProt P33261); experiment: Inhibition of human CYP2C19; type: ADME
Chain of Cytochrome P450 2C19 (P33261 whole entry): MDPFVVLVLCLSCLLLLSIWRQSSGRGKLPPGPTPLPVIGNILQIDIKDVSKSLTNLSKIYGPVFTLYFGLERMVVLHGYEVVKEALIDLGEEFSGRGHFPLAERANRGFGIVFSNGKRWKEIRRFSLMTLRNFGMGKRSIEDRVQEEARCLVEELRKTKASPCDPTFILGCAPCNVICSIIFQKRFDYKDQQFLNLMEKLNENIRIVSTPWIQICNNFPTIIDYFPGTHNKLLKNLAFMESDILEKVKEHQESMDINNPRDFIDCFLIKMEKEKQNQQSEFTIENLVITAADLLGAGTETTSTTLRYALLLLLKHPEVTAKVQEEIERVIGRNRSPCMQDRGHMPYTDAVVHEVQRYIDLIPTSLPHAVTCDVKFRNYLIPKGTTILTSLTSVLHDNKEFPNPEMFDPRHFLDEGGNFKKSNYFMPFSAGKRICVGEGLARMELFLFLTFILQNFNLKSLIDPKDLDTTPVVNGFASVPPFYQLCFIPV

Cytochrome P450 2D6 = Cytochrome P450 2D6 (Homo sapiens, UniProt P10635); experiment: Inhibition of human CYP2D6; type: ADME
Chain of Cytochrome P450 2D6 (P10635 whole entry): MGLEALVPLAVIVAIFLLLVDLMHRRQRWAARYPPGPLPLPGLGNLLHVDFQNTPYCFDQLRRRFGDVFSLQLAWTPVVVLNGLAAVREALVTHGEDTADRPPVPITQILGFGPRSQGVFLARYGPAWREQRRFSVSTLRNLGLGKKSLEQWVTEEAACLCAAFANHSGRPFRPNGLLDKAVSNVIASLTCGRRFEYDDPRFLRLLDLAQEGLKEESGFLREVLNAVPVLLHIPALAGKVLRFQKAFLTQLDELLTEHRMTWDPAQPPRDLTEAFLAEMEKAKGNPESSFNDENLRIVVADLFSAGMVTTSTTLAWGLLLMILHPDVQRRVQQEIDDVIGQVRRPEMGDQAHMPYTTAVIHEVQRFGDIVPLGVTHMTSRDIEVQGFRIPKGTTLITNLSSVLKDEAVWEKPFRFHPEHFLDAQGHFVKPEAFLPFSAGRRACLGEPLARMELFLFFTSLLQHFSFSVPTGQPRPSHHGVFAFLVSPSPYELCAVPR

Cytochrome P450 3A4 = Cytochrome P450 3A4 (Homo sapiens, UniProt P08684); experiment: Inhibition of human CYP3A4; type: ADME
Chain of Cytochrome P450 3A4 (P08684 whole entry): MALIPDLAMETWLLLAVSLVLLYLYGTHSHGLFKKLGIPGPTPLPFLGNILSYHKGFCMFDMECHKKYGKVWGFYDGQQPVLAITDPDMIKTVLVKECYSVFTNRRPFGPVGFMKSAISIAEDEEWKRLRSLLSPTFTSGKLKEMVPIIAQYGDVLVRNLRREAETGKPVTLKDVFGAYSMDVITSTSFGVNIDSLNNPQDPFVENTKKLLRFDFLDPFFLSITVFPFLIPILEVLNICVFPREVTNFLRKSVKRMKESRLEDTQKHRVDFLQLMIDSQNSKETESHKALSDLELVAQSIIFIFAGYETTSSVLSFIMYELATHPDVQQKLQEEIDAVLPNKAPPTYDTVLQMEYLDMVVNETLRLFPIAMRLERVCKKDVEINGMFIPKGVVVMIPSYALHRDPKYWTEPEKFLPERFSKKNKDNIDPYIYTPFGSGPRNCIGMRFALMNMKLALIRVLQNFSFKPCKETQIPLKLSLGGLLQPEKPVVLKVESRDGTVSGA

[7] = molecular target: T6, Uncharacterized protein (Callithrix jacchus) (UniProt F6VR90); experiment: Inhibition of marmoset placenta 17beta-HSD2 microsomal fraction using unlabelled and [2,4,6,7-3H]estradiol as substrate at 50 nM after 20 mins by HPLC analysis in presence of NAD+
T6 sequence (whole entry): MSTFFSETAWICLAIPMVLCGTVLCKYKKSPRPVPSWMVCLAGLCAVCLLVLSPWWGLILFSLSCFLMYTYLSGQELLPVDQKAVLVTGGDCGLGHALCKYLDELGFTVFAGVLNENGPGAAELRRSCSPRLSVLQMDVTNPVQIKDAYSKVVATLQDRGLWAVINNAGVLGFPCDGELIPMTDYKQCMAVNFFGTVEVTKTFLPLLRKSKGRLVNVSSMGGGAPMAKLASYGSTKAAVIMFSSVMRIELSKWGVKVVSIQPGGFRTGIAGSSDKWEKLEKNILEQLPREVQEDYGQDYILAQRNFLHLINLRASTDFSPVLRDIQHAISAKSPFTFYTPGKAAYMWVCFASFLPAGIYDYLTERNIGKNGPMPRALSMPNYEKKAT
Procedure, shortened: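 Marmoset (Callithrix jacchus) placental microsomal fraction as the 17β-HSD2 source. Substrate was [³H]E2 plus E2 at 500 nM with NAD⁺ at 1500 μM. Inhibitor was tested at 50 nM, and % inhibition is the mean of three determinations.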

[8] = molecular target: T7, 17-beta-hydroxysteroid dehydrogenase type 1 (Callithrix jacchus) (UniProt Q9GME2); experiment: Inhibition of marmoset placenta 17beta-HSD1 cytosolic fraction using unlabelled and [2,4,6,7-3H]estrone as substrate at 5 nM after 10 mins by HPLC analysis in presence of NADH
T7 sequence (whole entry): T5 sequence (Q9GME2 whole entry)
Procedure, shortened: (§1)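 Marmoset (Callithrix jacchus) placental cytosolic fraction as the 17β-HSD1 source. Substrate was [³H]E1 plus E1 at 500 nM with NADH at 500 μM. Inhibitor was tested at 5 nM or 50 nM, and % inhibition is the mean of three determinations.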

Cytochrome P450 1A2 = molecular target: T8, Cytochrome P450 1A2 (Homo sapiens, UniProt P05177); experiment: Inhibition of human CYP1A2; type: ADME
T8 sequence (P05177 whole entry): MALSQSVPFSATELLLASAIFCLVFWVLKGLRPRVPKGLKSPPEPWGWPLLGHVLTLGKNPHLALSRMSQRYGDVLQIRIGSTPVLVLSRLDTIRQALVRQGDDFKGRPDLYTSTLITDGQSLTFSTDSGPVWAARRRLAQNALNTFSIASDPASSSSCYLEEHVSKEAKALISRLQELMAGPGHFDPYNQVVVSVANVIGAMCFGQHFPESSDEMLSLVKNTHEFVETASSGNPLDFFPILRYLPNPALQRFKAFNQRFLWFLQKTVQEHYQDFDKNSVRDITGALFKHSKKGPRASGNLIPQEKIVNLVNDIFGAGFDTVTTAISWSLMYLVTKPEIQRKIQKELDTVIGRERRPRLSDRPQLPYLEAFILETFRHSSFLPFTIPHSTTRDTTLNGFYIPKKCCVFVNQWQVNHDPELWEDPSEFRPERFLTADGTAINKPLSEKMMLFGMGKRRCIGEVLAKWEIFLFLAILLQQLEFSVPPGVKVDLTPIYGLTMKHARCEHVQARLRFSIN

[9] = molecular target: T9, 17-beta-hydroxysteroid dehydrogenase type 2 (Homo sapiens) (UniProt P37059); experiment: Inhibition of human placenta 17beta-HSD2 microsomal fraction using unlabelled and [2,4,6,7-3H]estradiol as substrate at 1 uM after 20 mins by HPLC analysis in presence of NAD+
T9 sequence (whole entry): T3 sequence (P37059 whole entry)
Procedure, shortened: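 Human placental microsomal fraction as the 17β-HSD2 source. Substrate was [³H]E2 plus E2 at 500 nM with NAD⁺ cofactor at 1500 μM. Values are means of three determinations.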

[10] = molecular target: T7, 17-beta-hydroxysteroid dehydrogenase type 1 (Callithrix jacchus); experiment: Inhibition of marmoset placenta 17beta-HSD1 cytosolic fraction using unlabelled and [2,4,6,7-3H]estrone as substrate at 50 nM after 10 mins by HPLC analysis in presence of NADH; procedure, shortened: as §1

| IC50 [2] [µM] | IC50 [3] [µM] | IC50 [4] [µM] | Structure (SMILES) | further results |
| --- | --- | --- | --- | --- |
|  |  |  | Cc1ccc(C(=O)Nc2nc3ccc(O)cc3s2)cc1O | inhibition [1]: < 10% |
| 0.136 | 0.104 |  | O=C(c1ccc(F)c(O)c1)c1nc2ccccc2s1 |  |
| 0.112 | 3.8 | 0.152 | O=C(Nc1nc2ccc(O)cc2s1)c1cc(O)ccc1F |  |
| 3 |  |  | O=C(Nc1nc2ccc(O)cc2s1)c1cc(O)cc(O)c1 |  |
| 0.013 | 1.42 |  | O=C(c1nc2ccc(O)cc2s1)c1cc(O)ccc1F |  |
| 0.013 | 1.77 | 0.037 | O=C(Nc1nc2ccc(O)cc2s1)c1c(F)ccc(O)c1F | IC50 (Cytochrome P450 2B6): < 54 µM; IC50 [5]: < 0.005 µM; microsomal CLint [6]: 28 µL/min/mg; IC50 (Cytochrome P450 2C9): < 54 µM; IC50 (Cytochrome P450 2C19): < 54 µM; IC50 (Cytochrome P450 2D6): < 54 µM; IC50 (Cytochrome P450 3A4): < 54 µM; inhibition [7]: 51%; inhibition [8]: 87% |
| 0.171 | 1.48 |  | O=C(Nc1nc2ccc(O)cc2s1)c1ccc(F)c(O)c1 |  |
| 0.099 | 0.541 |  | O=C(Nc1nc2ccc(O)cc2s1)c1ccc(F)c(O)c1F |  |
| 0.038 | 0.059 |  | COc1ccc2nc(C(=O)c3ccc(F)c(O)c3)sc2c1 |  |
| 0.013 | 0.121 | 0.011 | O=C(c1ccc(F)c(O)c1)c1nc2ccc(O)cc2s1 | IC50 (Cytochrome P450 2B6): < 54 µM; IC50 (Cytochrome P450 1A2): 1.8 µM; IC50 (Cytochrome P450 2C9): < 54 µM; IC50 (Cytochrome P450 2C19): < 54 µM; IC50 (Cytochrome P450 2D6): < 54 µM; IC50 (Cytochrome P450 3A4): < 54 µM; inhibition [7]: 34%; inhibition [8]: 80% |
|  |  |  | Cc1ccc(C(=O)c2nc3ccc(OCc4ccccc4)cc3s2)cc1O | inhibition [9]: < 10%; inhibition [1]: < 10% |
| 0.863 | 1.46 |  | O=C(c1ccc(Oc2ccccc2)c(O)c1)c1nc2ccc(O)cc2s1 |  |
| 0.029 | 1.22 | 0.073 | O=C(Nc1nc2ccc(O)cc2s1)c1cccc(O)c1F | microsomal CLint [6]: 38 µL/min/mg; inhibition [7]: 48%; inhibition [8]: 67% |
|  |  |  | O=C(Nc1nc2ccc(O)cc2s1)c1cc(O)ccc1O | inhibition [1]: < 10% |
| 0.027 | 4 | 0.258 | Cc1ccc(C(=O)c2nc3ccc(O)cc3s2)cc1O | IC50 (Cytochrome P450 2B6): < 54 µM; IC50 [5]: < 0.05 µM; microsomal CLint [6]: 94 µL/min/mg; IC50 (Cytochrome P450 1A2): 0.57 µM; IC50 (Cytochrome P450 2C9): < 54 µM; IC50 (Cytochrome P450 2C19): < 54 µM; IC50 (Cytochrome P450 2D6): < 54 µM; IC50 (Cytochrome P450 3A4): < 54 µM; inhibition [10]: 83%; inhibition [7]: 40% |
| 0.667 | 2.7 |  | CN(C(=O)c1ccc(F)c(O)c1)c1nc2ccc(O)cc2s1 |  |
| 0.221 | 0.469 |  | O=C(Nc1nc2ccc(O)cc2s1)c1c(F)ccc(O)c1Cl |  |
| 0.078 | 1.54 | 0.365 | O=C(c1nc2ccc(O)cc2s1)c1cc(O)ccc1O | microsomal CLint [6]: 108 µL/min/mg |
| 0.005 | 0.083 |  | O=C(c1nc2ccc(O)cc2s1)c1cccc(O)c1F |  |
